Results: ChEMBL document CHEMBL2169742, “Design, synthesis, and biological evaluation of novel transrepression-selective liver X receptor (LXR) ligands with 5,11-dihydro-5-methyl-11-methylene-6H-dibenz[b,e]azepin-6-one skeleton” (J Med Chem, 2012)
One block for each molecule: values may come before it. Activity calls are given as the source filed them. The rule behind the calls is not given here.

Experiments:
[1] = Metabolic stability in human liver microsomes assessed as compound remaining at 0.1 uM by LC-MS/MS analysis; type: ADME, Microsome; conditions: read-out: Stability
Method in brief: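 Human liver microsomes were incubated with compound at 0.1 μM. Percent parent remaining was quantified by LC/MS/MS; imipramine, propranolol, terfenadine and verapamil served as controls.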

[2] = Apparent permeability from apical to basal side of human Caco2 cells at 10 uM; type: ADME, cell-based; conditions: Caco-2
Method in brief: (§1)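 Colchicine and ranitidine were low-permeability controls, propranolol the high-permeability control, labetalol the P-gp substrate control.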

[3] = Permeability from apical to basal side of human Caco2 cells at 10 uM; type: ADME, cell-based; conditions: Caco-2, read-out: permeability; method in brief: as §1
[4] = Induction of LPS-induced IL-6 production in LXRalpha,LXRbeta-deficient C57BL/6J mouse peritoneal macrophages at 3 uM incubated for 6 hrs prior to LPS-induction measured after 18 hrs by ELISA; type: cell-based; conditions: peritoneal macrophage cell
Method in brief: (§2)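 Thioglycollate-elicited peritoneal macrophages came from 8–10-week LXRα/β-null mice on C57BL/6J background, harvested 4 days post-injection. They were adhered, rested 24 h and plated at 2 × 10⁵/well, then pretreated with compound 6 h before LPS 10 ng/mL. Supernatant mIL-6 was measured by ELISA after 18 h; means ± SE of ≥3 independent measurements, ANOVA.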

[5] = target: T1, Oxysterols receptor LXR-beta (Homo sapiens, UniProt P55055); experiment: Transactivational agonist activity at human LXRbeta transfected in HEK293 cells expressing CMX-Gal4N assessed as luciferase activity after 16 hrs by reporter gene assay relative to N-(4-(1,1,1,3,3,3-hexafluoro-2-hydroxypropan-2-yl)phenyl)-N-methylbenzamide; type: cell-based; conditions: read-out: Efficacy
T1 sequence (P55055 whole entry): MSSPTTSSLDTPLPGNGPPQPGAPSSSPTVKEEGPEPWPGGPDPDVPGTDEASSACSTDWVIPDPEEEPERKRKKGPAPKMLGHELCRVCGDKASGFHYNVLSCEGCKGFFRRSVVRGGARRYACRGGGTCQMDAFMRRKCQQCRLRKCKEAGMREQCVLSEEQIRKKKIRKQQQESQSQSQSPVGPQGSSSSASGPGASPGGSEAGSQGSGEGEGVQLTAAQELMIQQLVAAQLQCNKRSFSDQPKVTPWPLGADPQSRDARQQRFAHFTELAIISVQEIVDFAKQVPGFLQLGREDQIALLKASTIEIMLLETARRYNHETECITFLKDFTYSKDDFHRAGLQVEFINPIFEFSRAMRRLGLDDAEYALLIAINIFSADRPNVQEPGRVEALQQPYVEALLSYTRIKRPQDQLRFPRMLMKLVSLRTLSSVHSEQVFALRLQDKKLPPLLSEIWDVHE

[6] = target: T2, Oxysterols receptor LXR-alpha (Homo sapiens, UniProt Q13133); experiment: Transactivational agonist activity at human LXRalpha transfected in HEK293 cells expressing CMX-Gal4N assessed as luciferase activity after 16 hrs by reporter gene assay relative to N-(4-(1,1,1,3,3,3-hexafluoro-2-hydroxypropan-2-yl)phenyl)-N-methylbenzamide; type: cell-based; conditions: read-out: Efficacy
T2 sequence (Q13133 whole entry): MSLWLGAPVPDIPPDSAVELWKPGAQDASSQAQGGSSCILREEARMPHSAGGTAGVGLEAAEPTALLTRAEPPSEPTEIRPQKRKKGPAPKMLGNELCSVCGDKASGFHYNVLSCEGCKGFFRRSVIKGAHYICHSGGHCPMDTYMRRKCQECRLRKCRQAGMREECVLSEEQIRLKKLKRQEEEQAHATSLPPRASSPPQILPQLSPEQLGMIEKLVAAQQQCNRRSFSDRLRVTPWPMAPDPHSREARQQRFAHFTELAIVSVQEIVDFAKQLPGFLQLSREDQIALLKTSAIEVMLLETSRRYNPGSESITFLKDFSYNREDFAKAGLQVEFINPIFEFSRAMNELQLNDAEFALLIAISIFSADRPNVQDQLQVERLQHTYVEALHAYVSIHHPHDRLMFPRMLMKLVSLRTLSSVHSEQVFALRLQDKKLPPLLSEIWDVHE

[7] = tested on: Peritoneal macrophage cell; experiment: Inhibition of LPS-induced IL-6 production in LXRalpha,LXRbeta-deficient C57BL/6J mouse peritoneal macrophages at 10 uM incubated for 6 hrs prior to LPS-challenge measured after 18 hrs by ELISA; type: functional, cell-based; method in brief: as §2
[8] = target: T3, Oxysterols receptor LXR-alpha (Homo sapiens) (UniProt Q13133); experiment: Transactivational antagonist activity at human LXRalpha transfected in HEK293 cells coexpressing CMX-Gal4N-SMRT assessed as SMRT recruitment after 16 hrs by reporter gene assay; type: functional, cell-based
T3 sequence (whole entry): T2 sequence (Q13133 whole entry)
Method in brief: (§3)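 Mammalian two-hybrid in HEK293 cells by calcium phosphate cotransfection: CMX-VP16N-hLXRα, Gal4N-fused SRC1, DRIP205, NCoR or SMRT (15 ng), tk-MH100×4-luc (50 ng) and CMX-β-gal (10 ng). Compound or DMSO added 8 h after transfection for 16 h. Luciferase was normalized to β-galactosidase, in triplicate.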

[9] = target: T3, Oxysterols receptor LXR-alpha (Homo sapiens); experiment: Transactivational antagonist activity at human LXRalpha transfected in HEK293 cells coexpressing CMX-Gal4N-NCoR assessed as NCoR recruitment after 16 hrs by reporter gene assay; type: functional, cell-based; method in brief: as §3
[10] = target: T2, Oxysterols receptor LXR-alpha; experiment: Transactivational agonist activity at human LXRalpha transfected in HEK293 cells coexpressing CMX-Gal4N-DRIP205 assessed as DRIP205 recruitment at 10 uM after 16 hrs by mammalian two-hybrid assay; type: cell-based; conditions: hek293, 16 h; method in brief: as §3
[11] = target: T2, Oxysterols receptor LXR-alpha; experiment: Transactivational agonist activity at human LXRalpha transfected in HEK293 cells coexpressing CMX-Gal4N-SRC1 assessed as SRC1 recruitment at 10 uM after 16 hrs by mammalian two-hybrid assay; type: cell-based; conditions: hek293, 16 h; method in brief: as §3
[12] = target: T1, Oxysterols receptor LXR-beta; experiment: Transactivational antagonist activity at human LXRbeta transfected in HEK293 cells expressing CMX-Gal4N assessed as inhibition of T1317-induced luciferase activity after 16 hrs by reporter gene assay; type: functional, cell-based
[13] = target: T2, Oxysterols receptor LXR-alpha; experiment: Transactivational antagonist activity at human LXRalpha transfected in HEK293 cells expressing CMX-Gal4N assessed as inhibition of T1317-induced luciferase activity after 16 hrs by reporter gene assay; type: functional, cell-based
[14] = target: T1, Oxysterols receptor LXR-beta; experiment: Transactivational agonist activity at human LXRbeta transfected in HEK293 cells expressing CMX-Gal4N assessed as luciferase activity at 30 uM after 16 hrs by reporter gene assay; type: cell-based; conditions: hek293, 16 h
[15] = target: T2, Oxysterols receptor LXR-alpha; experiment: Transactivational agonist activity at human LXRalpha transfected in HEK293 cells expressing CMX-Gal4N assessed as luciferase activity at 30 uM after 16 hrs by reporter gene assay; type: cell-based; conditions: hek293, 16 h
[16] = Binding affinity to GST at 1 uM after 1 hr by fluorescence polarization assay
Method in brief: (§4)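 Fluorescence polarization binding: full-length GST-hLXRα or GST was expressed in E. coli Rosetta(DE3) (0.4 mM IPTG, 15 °C, 24 h) and purified on glutathione resin. Protein dilutions, or 1 μM protein with competitor, were incubated with fluorescent probe 23 (1 μM) for 1 h at 0 °C. Buffer was 50 mM Tris-HCl, 10 mM reduced glutathione, pH 8.0; excitation 400 nm, emission 500 nm.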

[17] = target: T3, Oxysterols receptor LXR-alpha (Homo sapiens); experiment: Binding affinity to human GST-tagged LXRalpha expressed in Escherichia coli BL21(DE3) at 1 uM after 1 hr by fluorescence polarization assay; method in brief: as §4
Liver X receptor = target: T4, Liver X receptor (Homo sapiens, UniProt Q13133+P55055); experiment: Transrepressional activity at LXR in human TPA-activated THP1 cells assessed as inhibition of LPS-induced IL6 production incubated for 6 hrs prior to LPS-challenge measured after 18 hrs by ELISA; type: cell-based; conditions: thp-1
T4 sequence (Q13133 whole entry): T2 sequence (Q13133 whole entry)
T4 sequence (P55055 whole entry): T1 sequence (P55055 whole entry)

[18] = tested on: Peritoneal macrophage cell; experiment: Inhibition of LPS-induced IL-1beta mRNA expression in LXRalpha-deficient C57BL/6J mouse peritoneal macrophages at 10 uM incubated for 6 hrs prior to LPS-challenge measured after 18 hrs by RT-PCR analysis; type: functional, cell-based
Method in brief: (§5)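 Thioglycollate-elicited peritoneal macrophages (wild-type C57BL/6J or LXRα-null, 8–10 weeks) were plated at 4 × 10⁶/well and pretreated with compound 6 h before LPS 100 ng/mL. Cells were harvested after 18 h. il-6 and il-1β mRNA were measured by real-time quantitative PCR, normalized to GAPDH.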

[19] = tested on: Peritoneal macrophage cell; experiment: Inhibition of LPS-induced IL-6 mRNA expression in LXRalpha-deficient C57BL/6J mouse peritoneal macrophages at 10 uM incubated for 6 hrs prior to LPS-challenge measured after 18 hrs by RT-PCR analysis; type: functional, cell-based; method in brief: as §5
[20] = Induction of LPS-induced IL-6 production in LXRalpha,LXRbeta-deficient C57BL/6J mouse peritoneal macrophages at 10 uM incubated for 6 hrs prior to LPS-induction measured after 18 hrs by ELISA; type: cell-based; conditions: peritoneal macrophage cell; method in brief: as §2
[21] = Transrepressional activity at LXR in C57BL/6J mouse peritoneal macrophages assessed as inhibition of LPS-induced IL-1beta mRNA expression at 10 uM incubated for 6 hr prior to LPS-challenge measured after 18 hrs by RT-PCR analysis; method in brief: as §5
[22] = Transrepressional activity at LXR in C57BL/6J mouse peritoneal macrophages assessed as inhibition of LPS-induced IL-6 mRNA expression at 10 uM incubated for 6 hr prior to LPS-challenge measured after 18 hrs by RT-PCR analysis; method in brief: as §5
[23] = target: T1, Oxysterols receptor LXR-beta; experiment: Transactivational agonist activity at human LXRbeta transfected in HEK293 cells expressing CMX-Gal4N assessed as luciferase activity after 16 hrs by reporter gene assay; type: cell-based
Method in brief: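 Gal4-hLXRα or Gal4-hLXRβ chimera (15 ng) cotransfected with tk-MH100×4-luc reporter (50 ng) and CMX-β-gal (10 ng) into HEK293 cells by calcium phosphate. Luciferase was normalized to β-gal, in triplicate.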

[24] = target: T2, Oxysterols receptor LXR-alpha; experiment: Transactivational agonist activity at human LXRalpha transfected in HEK293 cells expressing CMX-Gal4N assessed as luciferase activity after 16 hrs by reporter gene assay; type: cell-based
[25] = target: T5, Oxysterols receptor LXR-beta (Homo sapiens) (UniProt P55055); experiment: Transactivational antagonist activity at human LXRbeta transfected in HEK293 cells expressing CMX-Gal4N assessed as inhibition of T1317-induced luciferase activity at 30 uM after 16 hrs by reporter gene assay; type: functional, cell-based
T5 sequence (whole entry): T1 sequence (P55055 whole entry)
Method in brief: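 Gal4-hLXRα or Gal4-hLXRβ chimera (15 ng) cotransfected with tk-MH100×4-luc reporter (50 ng) and CMX-β-gal (10 ng) into HEK293 cells by calcium phosphate. From 8 h post-transfection, cells got compound (0.1–30 μM) or DMSO for 16 h. Luciferase was normalized to β-gal, in triplicate.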

[26] = target: Liver X receptor (Homo sapiens) (UniProt Q13133+P55055); experiment: Transrepressional activity at LXR in human TPA-activated THP1 cells assessed as inhibition of LPS-induced IL6 production at 30 uM incubated for 6 hrs prior to LPS-challenge measured after 18 hrs by ELISA; type: cell-based; conditions: THP-1
Method in brief: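 THP-1 cells were differentiated with 10 nM TPA for 48 h, then replated at 3 × 10⁴/well. They were pretreated with sample for 6 h before LPS (100 ng/mL). Supernatant IL-6 was measured by ELISA after 18 h.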

Structure (SMILES): C=C1c2ccccc2C(=O)N(C)c2ccc(O)cc21
remaining at 0.1 µM [1]: 87.8%
Papp A→B at 10 µM [2]: ≥ 20 ×10⁻⁶ cm/s
Papp A→B at 10 µM [3]: 84.3 ×10⁻⁶ cm/s

Structure (SMILES): O=S(=O)(c1ccccc1)N(CC(F)(F)F)c1ccc(C(O)(C(F)(F)F)C(F)(F)F)cc1 [T091317]
Activity [4]: Toxic
Emax [5]: 118%
Emax [6]: 124%

Structure (SMILES): COc1ccc(CCc2ccc(N3C(=O)c4ccc(N(C)C)cc4C3=O)cc2)cc1
Activity [16]: inactive
Activity [17]: Active

Structure (SMILES): Cn1c(=O)c2ccccc2c2cc(C(O)(C(F)(F)F)C(F)(F)F)ccc21
inhibition [25]: inactive
IC50 [13]: 4.1 µM
Activity [14]: Not Active
Activity [15]: Not Active
inhibition [26]: inactive

Further lines, with some results ahead:

Activity [8]: Dose-dependent effect
Activity [9]: Dose-dependent effect
IC50 [12]: > 10 µM
IC50 [13]: 5.4 µM
Activity [14]: Not Active
Activity [15]: Not Active
Structure (SMILES): C=C1c2ccccc2C(=O)N(C)c2ccc(C(C)(C)C)cc21
inhibition [7]: inactive
Activity [10]: Toxic
Activity [11]: Toxic

IC50 (Liver X receptor): 5.8 µM
inhibition [21]: Active
inhibition [22]: Active
Emax [5]: 73%
EC50 [23]: 0.77 µM
Emax [6]: 45%
EC50 [24]: 1.7 µM
Structure (SMILES): C=C1c2ccccc2C(=O)N(C)c2ccc(C(O)(C(F)(F)F)C(F)(F)F)cc21
inhibition [18]: inactive
inhibition [19]: inactive
Activity [20]: Toxic
inhibition [7]: inactive
